Experimental data published in ChEMBL document CHEMBL2311265, “5'-Phosphate and 5'-phosphonate ester derivatives of (N)-methanocarba adenosine with in vivo cardioprotective activity” (J Med Chem, 2013).
In brackets after ≈: the same amount, converted by molar mass. Activity calls are given as the source filed them. No cut-off for these calls is given here.

What was measured:
Mus musculus [1] = test: Cardioprotective activity in BL6 mouse LAD ligation ischemic heart failure model assessed as fractional shortening at 10 uM, sc administered as infusion at 24 hrs post LAD ligation for 28 days by echocardiography (reference value: 17.33 +/- 1.36%); assay type: functional
Mus musculus [2] = test: Ex-vivo cardioprotective activity in BL6 mouse LAD ligation ischemic heart failure model assessed as left ventricular rate of pressure change in isolated heart at 10 uM, sc administered as infusion at 24 hrs post LAD ligation for 28 days (reference value: 6156 +/- 356 mmHg/s); assay type: functional
How it was run: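 LAD-ligated BL6 mice were infused via mini-osmotic pump with 10 µM in PBS pH 7.4 at 6 µL per day for 28 days. Isolated working hearts then ejected buffered perfusate against a constant 56 mmHg hydrostatic afterload, and LV +dP/dt was recorded. Mean ± SEM against vehicle-infused controls; one-way ANOVA with Newman-Keuls.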

Mus musculus [3] = test: Ex-vivo cardioprotective activity in BL6 mouse LAD ligation ischemic heart failure model assessed as change in infarct size at 10 uM, sc administered as infusion at 24 hrs post LAD ligation for 28 days relative to control; assay type: functional, organism-based
How it was run: (§1)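 Permanent LAD ligation in 12-week-old WT BL6 mice under intraperitoneal ketamine (100 mg/kg) and xylazine (10 mg/kg). Starting within 24 h, agents in PBS pH 7.4 at 10 µM were infused by mini-osmotic pump at 6 µL per d for 28 d. Controls were vehicle-infused WT mice and cardiac P2X4R-overexpressing transgenic mice. Infarct size was taken after heart-function measurement, from formalin-fixed, paraffin 4-µm Masson's trichrome sections, as infarct length over endocardial plus epicardial circumference. One-way ANOVA with Newman-Keuls test.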

Mus musculus [4] = test: Cardioprotective activity in BL6 mouse LAD ligation ischemic heart failure model assessed as change in infarct size at 10 uM, sc administered as infusion at 24 hrs post-LAD ligation for 1 month relative to control; assay type: functional, organism-based; how it was run: as §1
[5] = Chemical stability of the compound in aqueous medium at pH 1 at 50 degC after 24 hrs by HPLC analysis; assay type: physicochemical; conditions: buffer, pH 1, 24 h
How it was run: (§2)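 Incubation for 24 h in aqueous medium at pH 1 or pH 11, 50°C, and checked for hydrolysis.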

Plasma = test: Metabolic stability of the compound in rat plasma at 1.09 mM by HPLC analysis; assay type: ADME, cell-free; conditions: 1090 µM
How it was run: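 Incubation with rat plasma at 37°C for 24 h, and checked for hydrolysis.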

Liver microsomes = test: Metabolic stability of the compound in rat liver microsomes by HPLC analysis; assay type: ADME, Microsome
How it was run: (§3)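 Incubation with mouse or rat liver microsomes at 37°C for 24 h, and checked for hydrolysis.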

[6] = Aqueous solubility of the compound after 1 hr; assay type: physicochemical; conditions: buffer
How it was run: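 Excess solid stirred in water, supernatant removed and lyophilized; solubility calculated from the mass of solid recovered.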

Mus musculus [7] = test: Cardioprotective activity in mouse overexpressing clasequestrin assessed as increase in LV septal wall thickness during systole at 10 uM, sc administered as infusion for 2 weeks relative to control; assay type: functional, organism-based
How it was run: (§4)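 CSQ-overexpressing mice with heart failure, 2-week infusion (n=5). Outcome is LV septal and posterior wall thickness versus normal-saline-infused CSQ mice. Values are mean ± standard error.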

Mus musculus [8] = test: Cardioprotective activity in mouse overexpressing clasequestrin assessed as increase in LV posterior wall thickness during systole at 10 uM, sc administered as infusion for 2 weeks relative to control; assay type: functional, organism-based; how it was run: as §4
[9] = Chemical stability of the compound in aqueous medium at pH 11 at 50 degC after 24 hrs by HPLC analysis; assay type: physicochemical; conditions: buffer, pH 11, 24 h; how it was run: as §2
Liver = test: Metabolic stability of the compound in mouse liver microsomes by HPLC analysis; assay type: ADME, Microsome; how it was run: as §3
Mus musculus [10] = test: Cardioprotective activity in mouse overexpressing clasequestrin assessed as increase in LV posterior wall thickness during diastole at 10 uM, sc administered as infusion for 2 weeks relative to control; assay type: functional, organism-based; how it was run: as §4
Mus musculus [11] = test: Cardioprotective activity in mouse overexpressing clasequestrin assessed as prevention of LV wall thinning at 10 uM, sc administered as infusion for 2 weeks; assay type: functional, organism-based; how it was run: as §4
Mus musculus [12] = test: Cardioprotective activity in mouse overexpressing clasequestrin assessed as increase in fractional shortening at 10 uM, sc administered as infusion for 2 weeks relative to control; assay type: functional, organism-based
Mus musculus [13] = species: Mus musculus; test: Agonist activity at P2XR receptor in wild type BL6 mouse cardiac ventricular myocytes assessed as increase in contraction shortening
How it was run: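 Adult wild-type murine cardiac ventricular myocytes; contraction shortening recorded at basal control, during drug exposure and after washout. Data are mean ± standard error (13 or 8 myocytes per agent).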

Mus musculus [14] = test: Cardioprotective activity in mouse overexpressing clasequestrin assessed as LV septal wall thickness at 10 uM, sc administered as infusion for 2 weeks (reference value: 0.45 +/- 0.007 mm); assay type: functional
Mus musculus [15] = test: Cardioprotective activity in mouse overexpressing clasequestrin assessed as LV posterior wall thickness at 10 uM, sc administered as infusion for 2 weeks (reference value: 0.45 +/- 0.007 mm); assay type: functional
Mus musculus [16] = test: Cardioprotective activity in mouse overexpressing clasequestrin assessed as increase in fractional shortening at 3.3 uM, sc administered as infusion for 2 weeks relative to control; assay type: functional, organism-based

| Compound | Activity (Mus musculus [1]) [%] | Activity (Mus musculus [2]) [mmHg/s] | Activity (Mus musculus [3]) | Activity (Mus musculus [4]) | other results |
| --- | --- | --- | --- | --- | --- |
| CC(C)(C)OP(=O)(OC[C@@]12C[C@@H]1[C@@H](n1cnc3c(N)nc(Cl)nc31)[C@H](O)[C@@H]2O)OC(C)(C)C | 24.07 | 6681 | inactive | inactive | – |
| Nc1nc(Cl)nc2c1ncn2[C@H]1[C@H](O)[C@H](O)[C@]2(COP(=O)(O)O)C[C@H]12 | – | – | – | – | Activity (Mus musculus [4]; tested as the 2H-labelled form): inactive |
| CC(C)OP(=O)(CC[C@@]12C[C@@H]1[C@@H](n1cnc3c(N)nc(Cl)nc31)[C@H](O)[C@@H]2O)OC(C)C | – | – | – | – | Stability [5]: Stable; Stability (Plasma): Stable; Stability (Liver microsomes): Stable; solubility [6]: 7.25 mM (≈ 3.44 mg/mL); Activity (Mus musculus [7]): Active; Activity (Mus musculus [8]): Active; Stability [9]: Stable; Stability (Liver): Stable; Activity (Mus musculus [10]): Active |
| CCOP(=O)(OCC)OC[C@@]12C[C@@H]1[C@@H](n1cnc3c(N)nc(Cl)nc31)[C@H](O)[C@@H]2O | 24.71 | 6711 | inactive | inactive | Activity (Mus musculus [4]; tested as the 2H-labelled form): inactive |
| CCOP(=O)(C[C@@]12C[C@@H]1[C@@H](n1cnc3c(N)nc(I)nc31)[C@H](O)[C@@H]2O)OCC | 23.05 | – | – | inactive | – |
| CC(C)OP(=O)(OC[C@@]12C[C@@H]1[C@@H](n1cnc3c(N)nc(Cl)nc31)[C@H](O)[C@@H]2O)OC(C)C | 25.77 | – | – | inactive | – |
| CCOP(=O)(OCC)SC[C@@]12C[C@@H]1[C@@H](n1cnc3c(N)nc(Cl)nc31)[C@H](O)[C@@H]2O | 24.31 | – | – | inactive | – |
| CCOP(=S)(OCC)OC[C@@]12C[C@@H]1[C@@H](n1cnc3c(N)nc(Cl)nc31)[C@H](O)[C@@H]2O | – | – | – | inactive | – |
| Nc1nc(I)nc2c1ncn2[C@H]1[C@H](O)[C@H](O)[C@]2(CP(=O)(O)O)C[C@H]12 | – | 6581 | inactive | inactive | Activity (Mus musculus [11]): inactive; Activity (Mus musculus [12]): inactive |
| [2H]C([2H])(OP(=O)(O)O)[C@@]12C[C@@H]1[C@@H](n1cnc3c(N)nc(Cl)nc31)[C@H](O)[C@@H]2O | 23.06 | – | – | – | – |
| Nc1nc(Cl)nc2c1ncn2[C@@H]1C2CC2(COP(=O)(O)O)[C@@H](O)[C@H]1O (single isomer, unassigned) | 22.14 | 6508 | inactive | inactive | Activity (Mus musculus [13]): Active |
| CCOP(=O)(C[C@@]12C[C@@H]1[C@@H](n1cnc3c(N)nc(Cl)nc31)[C@H](O)[C@@H]2O)OCC | – | 5946 | inactive | inactive | solubility [6]: 60 mM (≈ 25.9 mg/mL) |
| Nc1nc(Cl)nc2c1ncn2[C@H]1[C@H](O)[C@H](O)[C@]2(CSP(=O)(O)O)C[C@H]12 | – | 6553 | inactive | inactive | Activity (Mus musculus [14]): 0.492 mm; Activity (Mus musculus [15]): 0.493 mm |
| CCOP(=S)(OCC)SC[C@@]12C[C@@H]1[C@@H](n1cnc3c(N)nc(Cl)nc31)[C@H](O)[C@@H]2O | 24.76 | – | – | inactive | – |
| Nc1nc(Cl)nc2c1ncn2[C@H]1[C@H](O)[C@H](O)[C@]2(CCP(=O)(O)O)C[C@H]12 | – | – | – | – | Activity (Mus musculus [16]): Active; Activity (Mus musculus [13]): Active; Activity (Mus musculus [12]): Active |
| [2H]C([2H])(OP(=O)(OCC)OCC)[C@@]12C[C@@H]1[C@@H](n1cnc3c(N)nc(Cl)nc31)[C@H](O)[C@@H]2O | 21.48 | – | – | – | – |
